Values after ≈ are worked out from the molar mass of the structure shown. Active and inactive are the calls of the source. The rule behind the calls is not given here.
Legend:
Klebsiella pneumoniae [1] = experiment: Antibacterial activity against Klebsiella pneumoniae D 11750/08 up to 500 uM incubated for 24 to 48 hrs under dark condition by microdilution broth assay; type: functional
How it was run: (§1)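 Broth microdilution per M07-A07, modified, in Mueller-Hinton broth adjusted to pH 7.4 (±0.2). Inoculum is prepared in sterile water to McFarland 0.5 (1.5 × 10⁸ CFU/mL). Plates are incubated in the dark at 35 °C in humid air. MIC is read after 24 and 48 h as at least 95% growth reduction versus control (IC₉₅).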

Enterococcus [2] = experiment: Antibacterial activity against Enterococcus sp. J 14365/08 incubated for 24 hrs under dark condition by microdilution broth assay; settings: J 14365/08, 24 h
Mycobacterium avium [3] = experiment: Antimycobacterial activity against Mycobacterium avium 330/88 measured after 14 days by micromethod; type: functional; settings: 330/88, 336 h
Pichia kudriavzevii = experiment: Antifungal activity against Candida krusei E28 after 24 to 48 hrs hrs by microdilution broth assay; type: functional
How it was run: (§2)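 Broth microdilution per CLSI M27-A3 and M38-A2 in RPMI 1640 with glutamine, buffered to pH 7.0 with MOPS. Compounds are diluted in DMSO. Final inoculum is 5 × 10³ CFU/mL for yeasts and 0.5–5 × 10⁴ CFU/mL for moulds. Plates are incubated in the dark at 35 °C in humid air and read visually and/or at 540 nm after 24 and 48 h. MIC is ≥80% growth reduction (IC₈₀) for yeasts and ≥50% (IC₅₀) for filamentous fungi.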

Staphylococcus aureus [4] = experiment: Antibacterial activity against Staphylococcus aureus CCM 4516/08 incubated for 24 hrs under dark condition by microdilution broth assay; type: functional; settings: CCM 4516/08, 24 h; how it was run: as §1
Enterococcus [5] = experiment: Antibacterial activity against Enterococcus sp. J 14365/08 incubated for 48 hrs under dark condition by microdilution broth assay; settings: J 14365/08, 48 h
Staphylococcus aureus [6] = experiment: Antibacterial activity against methicillin-resistant Staphylococcus aureus H 5996/08 incubated for 24 hrs under dark condition by microdilution broth assay; type: functional; settings: H 5996/08, 24 h
How it was run: (§3)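 Microdilution broth method modified per M07-A07, in Mueller-Hinton broth adjusted to pH 7.4 (±0.2). Inoculum made in sterile water to 0.5 McFarland (1.5 × 10⁸ CFU/mL). Plates incubated in the dark at 35 °C in a humid atmosphere, with reads at 24 and 48 h. MIC taken as at least 95% growth reduction (IC₉₅) versus control.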

[7] = tested on: Staphylococcus epidermidis; experiment: Antibacterial activity against Staphylococcus epidermidis H 6966/08 incubated for 48 hrs under dark condition by microdilution broth assay; type: functional; settings: H 6966/08, 48 h; how it was run: as §1
Trichosporon asahii [8] = experiment: Antifungal activity against Trichosporon asahii 1188 after 24 hrs by microdilution broth assay; type: functional; settings: Trichosporon asahii, 1188, 24 h; how it was run: as §2
Pseudomonas aeruginosa = experiment: Antibacterial activity against Pseudomonas aeruginosa CCM 1961 up to 500 uM incubated for 24 to 48 hrs under dark condition by microdilution broth assay; type: functional; how it was run: as §1
Staphylococcus aureus [9] = experiment: Antibacterial activity against methicillin-resistant Staphylococcus aureus H 5996/08 incubated for 48 hrs under dark condition by microdilution broth assay; type: functional; settings: H 5996/08, 48 h; how it was run: as §3
Mycobacterium kansasii [10] = experiment: Antimycobacterial activity against Mycobacterium kansasii isolate 6509/96 after 21 days by micromethod; type: functional; settings: isolate 6509/96, 504 h
[11] = tested on: Trichophyton mentagrophytes; experiment: Antifungal activity against Trichophyton mentagrophytes 445 after 120 hrs by microdilution broth assay; type: functional; settings: Trichophyton mentagrophytes, 445, 120 h
How it was run: (§4)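 Broth microdilution per CLSI M38-A2 in RPMI 1640 with glutamine, buffered to pH 7.0 with MOPS, with DMSO as diluent. Final inoculum is 0.5–5 × 10⁴ CFU/mL. Plates are incubated in the dark at 35 °C in humid air and read visually and/or at 540 nm after 72 and 120 h. MIC is at least 50% growth reduction versus control.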

Candida albicans [12] = experiment: Antifungal activity against Candida albicans ATCC 44859 after 24 hrs by microdilution broth assay; type: functional; settings: ATCC 44859, 24 h; how it was run: as §2
[13] = tested on: Staphylococcus epidermidis; experiment: Antibacterial activity against Staphylococcus epidermidis H 6966/08 incubated for 24 hrs under dark condition by microdilution broth assay; type: functional; settings: H 6966/08, 24 h; how it was run: as §1
Candida albicans [14] = experiment: Antifungal activity against Candida albicans ATCC 44859 after 48 hrs by microdilution broth assay; type: functional; settings: ATCC 44859, 48 h; how it was run: as §2
Escherichia coli [15] = experiment: Antibacterial activity against Escherichia coli CCM 4517 incubated for 48 hrs under dark condition by microdilution broth assay; type: functional; settings: CCM 4517, 48 h; how it was run: as §1
Mycobacterium kansasii [16] = experiment: Antimycobacterial activity against Mycobacterium kansasii isolate 235/80 after 21 days by micromethod; type: functional; settings: isolate 235/80, 504 h
Candida tropicalis [17] = experiment: Antifungal activity against Candida tropicalis 156 after 48 hrs by microdilution broth assay; type: functional; settings: Candida tropicalis, 156, 48 h; how it was run: as §2
[18] = Solubility of the compound in Sula's semisynthetic medium up to 1 mM; type: physicochemical
Aspergillus fumigatus [19] = experiment: Antifungal activity against Aspergillus fumigatus 231 after 24 hrs by microdilution broth assay; type: functional; settings: Aspergillus fumigatus, 231, 24 h; how it was run: as §2
Trichosporon asahii [20] = experiment: Antifungal activity against Trichosporon asahii 1188 after 48 hrs by microdilution broth assay; type: functional; settings: Trichosporon asahii, 1188, 48 h; how it was run: as §2
Mycobacterium kansasii [21] = experiment: Antimycobacterial activity against Mycobacterium kansasii isolate 6509/96 after 14 days by micromethod; type: functional; settings: isolate 6509/96, 336 h
Mycobacterium avium [22] = experiment: Antimycobacterial activity against Mycobacterium avium 330/88 measured after 21 days by micromethod; type: functional; settings: 330/88, 504 h
Mycobacterium kansasii [23] = experiment: Antimycobacterial activity against Mycobacterium kansasii isolate 6509/96 after 7 days by micromethod; type: functional; settings: isolate 6509/96, 168 h
Escherichia coli [24] = experiment: Antibacterial activity against Escherichia coli CCM 4517 incubated for 24 hrs under dark condition by microdilution broth assay; type: functional; settings: CCM 4517, 24 h; how it was run: as §1
Mycobacterium kansasii [25] = experiment: Antimycobacterial activity against Mycobacterium kansasii isolate 235/80 after 14 days by micromethod; type: functional; settings: isolate 235/80, 336 h
Nakaseomyces glabratus [26] = experiment: Antifungal activity against Candida glabrata 20/I after 48 hrs by microdilution broth assay; type: functional; how it was run: as §2
[27] = tested on: Mycobacterium tuberculosis; experiment: Antimycobacterial activity against Mycobacterium tuberculosis H37Rv 331/88 measured after 14 days by micromethod; type: functional; settings: H37Rv 331/88, 336 h
Klebsiella pneumoniae [28] = experiment: Antibacterial activity against ESBL positive Klebsiella pneumoniae J 14368/08 up to 500 uM incubated for 24 to 48 hrs under dark condition by microdilution broth assay; type: functional; how it was run: as §1
Mycobacterium kansasii [29] = experiment: Antimycobacterial activity against Mycobacterium kansasii isolate 235/80 after 7 days by micromethod; type: functional; settings: isolate 235/80, 168 h
[30] = tested on: Mycobacterium tuberculosis; experiment: Antimycobacterial activity against Mycobacterium tuberculosis H37Rv 331/88 measured after 21 days by micromethod; type: functional; settings: H37Rv 331/88, 504 h
Lichtheimia corymbifera = experiment: Antifungal activity against Absidia corymbifera 272 after 24 to 48 hrs hrs by microdilution broth assay; type: functional; how it was run: as §2
Candida tropicalis [31] = experiment: Antifungal activity against Candida tropicalis 156 after 24 hrs by microdilution broth assay; type: functional; settings: Candida tropicalis, 156, 24 h; how it was run: as §2
Nakaseomyces glabratus [32] = experiment: Antifungal activity against Candida glabrata 20/I after 24 hrs by microdilution broth assay; type: functional; how it was run: as §2
Staphylococcus aureus [33] = experiment: Antibacterial activity against Staphylococcus aureus CCM 4516/08 incubated for 48 hrs under dark condition by microdilution broth assay; type: functional; settings: CCM 4516/08, 48 h; how it was run: as §1
[34] = tested on: Trichophyton mentagrophytes; experiment: Antifungal activity against Trichophyton mentagrophytes 445 after 72 hrs by microdilution broth assay; type: functional; settings: Trichophyton mentagrophytes, 445, 72 h; how it was run: as §4
Aspergillus fumigatus [35] = experiment: Antifungal activity against Aspergillus fumigatus 231 after 48 hrs by microdilution broth assay; type: functional; settings: Aspergillus fumigatus, 231, 48 h; how it was run: as §2

Compound	Activity (Klebsiella pneumoniae [1])	MIC95 (Enterococcus [2]) [µM]	MIC (Mycobacterium avium [3]) [µM]	Activity (Pichia kudriavzevii)	MIC95 (Staphylococcus aureus [4]) [µM]	MIC95 (Enterococcus [5]) [µM]	MIC95 (Staphylococcus aureus [6]) [µM]	MIC95 [7] [µM]	MIC80 (Trichosporon asahii [8]) [µM]	Activity (Pseudomonas aeruginosa)	MIC95 (Staphylococcus aureus [9]) [µM]	MIC (Mycobacterium kansasii [10]) [µM]	MIC50 [11] [µM]	MIC80 (Candida albicans [12]) [µM]	MIC95 [13] [µM]	MIC80 (Candida albicans [14]) [µM]	MIC95 (Escherichia coli [15]) [µM]	MIC (Mycobacterium kansasii [16]) [µM]	MIC80 (Candida tropicalis [17]) [µM]	solubility [18]	other results
O=C(O)CN1C(=O)/C(=C/c2ccccc2O)SC1=S	inactive	125 (≈ 36.9 µg/mL)	125 (≈ 36.9 µg/mL)	inactive	62.5 (≈ 18.5 µg/mL)	125 (≈ 36.9 µg/mL)	62.5 (≈ 18.5 µg/mL)	125 (≈ 36.9 µg/mL)	> 500	inactive	62.5 (≈ 18.5 µg/mL)	62.5 (≈ 18.5 µg/mL)	250 (≈ 73.8 µg/mL)	500 (≈ 148 µg/mL)	125 (≈ 36.9 µg/mL)	500 (≈ 148 µg/mL)	> 500	62.5 (≈ 18.5 µg/mL)	> 500	Soluble	MIC50 (Aspergillus fumigatus [19]): > 500 µM; MIC80 (Trichosporon asahii [20]): > 500 µM; MIC (Mycobacterium kansasii [21]): 62.5 µM (≈ 18.5 µg/mL); MIC (Mycobacterium avium [22]): 125 µM (≈ 36.9 µg/mL); MIC (Mycobacterium kansasii [23]): 32 µM (≈ 9.45 µg/mL); MIC95 (Escherichia coli [24]): 500 µM (≈ 148 µg/mL); MIC (Mycobacterium kansasii [25]): 62.5 µM (≈ 18.5 µg/mL); MIC80 (Nakaseomyces glabratus [26]): > 500 µM; MIC [27]: 32 µM (≈ 9.45 µg/mL); Activity (Klebsiella pneumoniae [28]): inactive; MIC (Mycobacterium kansasii [29]): 32 µM (≈ 9.45 µg/mL); MIC [30]: 32 µM (≈ 9.45 µg/mL); Activity (Lichtheimia corymbifera): inactive; MIC80 (Candida tropicalis [31]): > 500 µM; MIC80 (Nakaseomyces glabratus [32]): > 500 µM; MIC95 (Staphylococcus aureus [33]): 62.5 µM (≈ 18.5 µg/mL); MIC50 [34]: 250 µM (≈ 73.8 µg/mL); MIC50 (Aspergillus fumigatus [35]): > 500 µM
O=C(CN1C(=O)CSC1=S)Nc1ccccc1	inactive	500 (≈ 133 µg/mL)	1000 (≈ 266 µg/mL)	inactive	500 (≈ 133 µg/mL)	500 (≈ 133 µg/mL)	> 500	500 (≈ 133 µg/mL)	> 500	inactive	> 500	1000 (≈ 266 µg/mL)	> 500	> 500	500 (≈ 133 µg/mL)	> 500	> 500	1000 (≈ 266 µg/mL)	500 (≈ 133 µg/mL)	Soluble	MIC50 (Aspergillus fumigatus [19]): > 500 µM; MIC80 (Trichosporon asahii [20]): > 500 µM; MIC (Mycobacterium kansasii [21]): 1000 µM (≈ 266 µg/mL); MIC (Mycobacterium avium [22]): > 1000 µM; MIC (Mycobacterium kansasii [23]): 1000 µM (≈ 266 µg/mL); MIC95 (Escherichia coli [24]): > 500 µM; MIC (Mycobacterium kansasii [25]): 1000 µM (≈ 266 µg/mL); MIC80 (Nakaseomyces glabratus [26]): > 500 µM; MIC [27]: 1000 µM (≈ 266 µg/mL); Activity (Klebsiella pneumoniae [28]): inactive; MIC (Mycobacterium kansasii [29]): 1000 µM (≈ 266 µg/mL); MIC [30]: 1000 µM (≈ 266 µg/mL); Activity (Lichtheimia corymbifera): inactive; MIC80 (Candida tropicalis [31]): 500 µM (≈ 133 µg/mL); MIC80 (Nakaseomyces glabratus [32]): > 500 µM; MIC95 (Staphylococcus aureus [33]): 500 µM (≈ 133 µg/mL); MIC50 [34]: > 500 µM; MIC50 (Aspergillus fumigatus [35]): > 500 µM

Reference: ChEMBL document CHEMBL3992547, “Antimicrobial activity of rhodanine-3-acetic acid derivatives” (Bioorg Med Chem, 2017)
